# High-throughput results (PubChem)
# OX1R antag-1: antagonists of human orexin 1 receptor (OX1R) | actives 1.8% (n = 330,000) | AID 485270 | O43613 | OX1R-expressing cells, FRET antagonist read-out | inhibition, % at 6.6 µM; in the data active = inhibition mostly above about 38%, no sharp cut-off; inactive = mostly below about 40%
# TAAR1 antag: antagonists of human TAAR1; AID 624466; actives 1.5% (n = 360,000); inhibition, % at 3 µM; Q96RJ0; CHO RD-HGA16 TAAR1, Fluo-8 calcium fluorescence, antagonist;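 active = inhibition above a per-plate cutoff, the mean inhibition of test compounds on that plate plus 3 SD, cut at about 49% in these data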
# Target sequence (Q96RJ0 whole entry, looked up): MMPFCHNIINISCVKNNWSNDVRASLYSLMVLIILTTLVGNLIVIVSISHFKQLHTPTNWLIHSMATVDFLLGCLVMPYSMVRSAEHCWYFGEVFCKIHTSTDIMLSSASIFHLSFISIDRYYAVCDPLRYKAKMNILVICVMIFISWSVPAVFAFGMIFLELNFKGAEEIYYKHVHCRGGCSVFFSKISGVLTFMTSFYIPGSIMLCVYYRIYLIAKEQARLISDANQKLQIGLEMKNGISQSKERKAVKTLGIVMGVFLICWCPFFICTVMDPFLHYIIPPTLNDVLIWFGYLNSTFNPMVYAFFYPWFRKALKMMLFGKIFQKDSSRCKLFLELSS
#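 Material: CHO RD-HGA16 cells bearing hTAAR1; compound dosing: one-point dosing, 3 µM nominal final; schedule: dye loading 75 min at 37 °C, then 30 min room temperature; measured by: calcium fluorescence with Fluo-8; control set: vehicle and agonist controls; replication: n of 1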
# CHO parental Ca: signal in parental CHO cells, OX1R antagonist counter-screen; parental CHO-K1, ATP-induced calcium, Fluo-8 fluorescence; actives 0.63% (n = 330,000); inhibition, % at 5.6 µM;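 active = inhibition above that plate's mean sample inhibition plus 3 SD, cut at about 26% in these data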
#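 Assay system: untransfected parental CHO cell line. Also added: ATP agonist challenge. Dosing: one dose, 5.6 µM nominal. Measured by: Fluo-8 fluorescence. Read-out: % inhibition. Benchmarks: ATP wells versus no-ATP DMSO wells. Repeats: no replicates.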
# TAAR1 ag: human TAAR1 agonism. CHO RD-HGA16 TAAR1, Fluo-8 calcium fluorescence; vehicle wells 0%, saturating PEA agonist 100%. activation, % at 3 µM. actives 0.99% (n = 360,000). AID 624467;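 active = activation above the mean activation of all test compounds in the run plus 3 SD, cut at about 38% in these data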
#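 Benchmarks: low control DMSO, high control PEA (EC100); System: CHO RD-HGA16 cells carrying human TAAR1 plus Gα16; Detection: Fluo-8 fluorescence, 5 s baseline then 140 s kinetic read; Schedule: 17-24 h plating, Fluo-8 75 min 37 °C, 30 min RT; Read-out basis: % activation from peak over basal fluorescence ratio, DMSO-to-PEA scaled.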
# OX1R antag-2: antagonists of human orexin 1 receptor; inhibition, % at 5 µM; actives 0.43% (n = 330,000); O43613; CHO/OX1R cells, Fluo-8 calcium fluorescence, orexin A; AID 434989;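 active = inhibition above its plate's threshold, mean inhibition of all tested compounds on the plate plus 3 SD, cut at about 37% in these data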
# GalR3 antag: antagonists of human GalR3. O60755. inhibition, % at 3 µM. actives 0.44% (n = 360,000). HEK293 GalR3-CNG cAMP membrane potential fluorescence; galR3 body fused to GalR1 C-terminus;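 active = inhibition above the screen-wide average plus 3 SD, cut at about 13% in these data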;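 note: forskolin and galanin both at EC90 stimulate the cells; cAMP rise reported by CNG channel membrane potential dye signal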
# Target sequence (O60755 1-299 limits assumed): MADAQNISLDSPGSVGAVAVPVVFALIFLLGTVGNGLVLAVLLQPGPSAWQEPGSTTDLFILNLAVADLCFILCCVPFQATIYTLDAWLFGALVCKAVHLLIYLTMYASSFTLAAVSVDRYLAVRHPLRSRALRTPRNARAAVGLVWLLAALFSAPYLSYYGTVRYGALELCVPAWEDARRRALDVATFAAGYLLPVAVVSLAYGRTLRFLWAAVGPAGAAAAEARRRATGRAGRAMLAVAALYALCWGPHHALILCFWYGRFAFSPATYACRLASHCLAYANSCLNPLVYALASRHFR
# A number is an active result; . = inactive; / = not tested or not shown. Shown are actives, neighbours in structure and some others; about 4.3% of the full set was active somewhere.
SMILES,OX1R antag-1,TAAR1 antag,CHO parental Ca,TAAR1 ag,OX1R antag-2,GalR3 antag
OC1CN2CCCC(O)C2C1O (stereo not drawn),/,.,/,.,/,.
COC(=O)C1=C(c2c(C)noc2C)C[C@@H]2CC[C@H]1N2C(=O)N1CCC(C)CC1,.,.,.,.,.,.
Cc1cccc(N2C(=O)NC(=O)/C(=C\c3cnc(-c4ccccc4)nc3)C2=O)c1,.,.,.,.,.,.
COc1ccc(C(=O)OCC2CN2c2cccc([N+](=O)[O-])c2)cc1 (stereo not drawn),/,.,/,.,/,.
CSCCC(c1nnnn1-c1ccc2c(c1)OCCO2)N1CCC2(CC1)C(=O)NCN2c1ccccc1 (stereo not drawn),/,53.5,/,.,/,.
CCN(CC)c1ccc(/C=C2\C(=O)NC(=S)N(C)C2=O)o1,55.1,.,.,.,.,.
O=C1NC(=O)N(c2ccccc2F)C(=O)/C1=C/c1ccc(Sc2nc3ccccc3[nH]2)o1,.,56.8,.,74.3,.,.
COc1cccc(C(c2nnnn2Cc2ccccc2)N2CCC3(CC2)C(=O)NCN3c2ccccc2)c1OC (stereo not drawn),/,53.6,/,.,/,.
COc1ccc(-n2nnnc2C(CCSC)N2CCC(n3c(=O)[nH]c4ccccc43)CC2)cc1 (stereo not drawn),/,55.1,/,.,/,.
CN1OC[C@@H]2CN3C4(C[C@@H]21)c1ccccc1C3(c1ccccc1)c1ccccc14,/,.,/,.,/,.
NCCc1ccccc1,.,81,.,92,.,.
COc1ccc(N2C(=O)/C(=C/c3ccc(N(C)C)o3)C(=O)NC2=S)cc1,38.2,.,.,.,.,.
CC(O)C1C=CC=CC(=O)OC2CC3OC4C5OC5(C)CCC4(COC(=O)C4OC4(C)C(O)CO1)C2(C)C31CO1 (stereo not drawn),/,.,/,.,/,.
CCOCCCn1c(N)c(C(=O)Nc2sc3c(c2C(=O)OC)CCCC3)c2nc3ccccc3nc21,.,64,.,.,.,.
CCCn1c(C)c(C(=O)c2cccc3ccccc23)c2ccccc21,.,.,.,.,.,.
N#Cc1ccc2nc(-c3ccc(CN4CCC(n5c(=O)[nH]c6cc(Cl)ccc65)CC4)cc3)c(-c3ccccc3)nc2c1,/,.,/,.,/,.
O=C(Nc1ccccc1)N1Cc2cc(Br)ccc2-n2nncc2C1,/,.,/,.,/,.
CC(=NCCc1ccccc1)c1c(O)n(C)c(=O)n(C)c1=O,.,.,.,43.0,.,.
COC(=O)C1=C(c2ccc(F)cc2OCc2ccccc2)C[C@@H]2CC[C@H]1N2C(=O)NCc1ccc(Br)cc1,.,51,.,.,.,.
O=[N+]([O-])c1ccc(-[n+]2c(-c3ccccc3)cc(-c3ccccc3)cc2-c2ccccc2)cc1,.,.,.,.,.,.
O=C(O)COc1ccc(Cl)cc1Cl,.,.,.,.,.,.
C[C@]12CCC3C(CC[C@H]4C[C@@H](O)CC[C@]34C)C1CC[C@@]2(O)C(F)(F)F (stereo partly drawn),.,.,.,.,.,.
COC(=O)C1=C(c2cccc(OCc3ccccc3)c2)C[C@@H]2CC[C@H]1N2C(=O)NCc1ccc(N(C)C)cc1,.,.,.,.,.,.
CC(=O)OC1CC(OC2C(O)CC(OC3C(O)CC(OC4CCC5(C)C(CCC6C5CCC5(C)C(C7=CC(=O)OC7)CCC65O)C4)OC3C)OC2C)OC(C)C1OC1OC(CO)C(O)C(O)C1O (stereo not drawn),/,.,/,.,/,22
Cc1ccc(/C=C2/C(=O)NC(=O)N(CCc3ccc(F)cc3)C2=O)o1,.,.,.,39.0,.,.
SMILES,OX1R antag-1,TAAR1 antag,CHO parental Ca,TAAR1 ag,OX1R antag-2,GalR3 antag
O=C(NCCN1CCC2(CC1)C(=O)NCN2c1ccccc1)c1ccccc1C(F)(F)F,/,.,/,.,/,.
Oc1cc(Cl)ccc1Oc1ccc(Cl)cc1Cl,45,50,67,.,.,.
C#C[C@]1(O)CCC2C3C(CC[C@@]21C)[C@@]1(C)CC[C@@H](O)CC1=C[C@H]3O (stereo partly drawn),.,.,.,.,.,.
CC[C@@H]1c2ccccc2[C@@H]2CC[C@H]1N2c1ccccc1,/,.,/,.,/,.
Nc1nonc1C(=O)N/N=C/c1ccc([N+](=O)[O-])o1,75,.,.,.,.,.
COC(=O)C1=C(c2cccc3c2S(=O)(=O)c2ccccc2-3)C[C@@H]2CC[C@H]1N2C(=O)N1CCc2cc(OC)c(OC)cc2C1,.,51,.,.,.,.
O=C1OCc2cc(N=Nc3c(O)[nH]c(=O)[nH]c3=O)ccc21,41.8,.,.,.,.,.
C[C@@H]1O[C@@H](O[C@@H]2C=C3CCC4C(CC[C@]5(C)[C@@H](c6ccc(=O)oc6)CC[C@]45O)[C@@]3(C)CC2)[C@H](O)[C@H](O)[C@H]1O (stereo partly drawn),.,.,.,.,.,16
COC(=O)C12OCC34C(CC5C(C)=C(O)C(=O)CC5(C)C3C(O)C1O)OC(=O)C(OC(=O)/C=C(\C)C(C)C)C24 (stereo not drawn),/,.,/,.,/,.
Cc1ccc2c(c1N)C(=O)c1ccccc1C2=O,40,.,.,.,.,.
c1ccc2c(c1)-c1cccc3cccc-2c13,.,.,.,.,.,.
C[C@@H]1O[C@@H](O[C@@H]2C=C3CC[C@@H]4C(CC[C@]5(C)[C@@H](c6ccc(=O)oc6)CC[C@]45O)[C@@]3(C)CC2)[C@H](O)[C@H](O)[C@H]1O (stereo partly drawn),.,.,.,.,.,33
Cc1sc2ncnc(N3CCC(C(=O)Nc4ccc(C#N)c(Cl)c4)CC3)c2c1C,.,.,.,.,.,.
C[C@]12C[C@H](O)[C@@H](O)C[C@@H]1CC[C@@H]1[C@@H]2CC[C@]2(C)C(=O)CC[C@@H]12,/,51,/,.,/,.
C[C@]12CCC3[C@@H](CC[C@H]4C[C@@H](O)CC[C@]34C)C1CCC2=O (stereo partly drawn),.,.,.,.,.,.
O=C1NC(=O)N(CCc2ccc(F)cc2)C(=O)/C1=C/c1ccco1,.,.,.,.,.,.
COC(=O)C1=C(c2c(C)noc2C)C[C@@H]2CC[C@H]1N2C(=O)N1CCCCC1,.,.,.,.,.,.
COC(=O)C1=C(c2cccc3c2S(=O)(=O)c2ccccc2-3)C[C@@H]2CC[C@H]1N2C(=O)N1CCOCC1,.,.,.,.,.,.
O=[N+]([O-])c1ccccc1-c1cc(-c2ccccc2)cc(-c2ccccc2)[n+]1Cc1ccccc1Cl,.,.,68.1,.,69.8,.
O=C1NC(=O)N(c2ccc3c(c2)OCO3)C(=O)/C1=C/c1ccc(N2CCCCC2)o1,61.1,.,.,.,.,.
C#C[C@]1(O)CCC2C3C(=O)C=C4C=CCC[C@]4(C)C3CC[C@@]21C (stereo partly drawn),/,48.6,/,.,/,.
C[C@@H]1CN([C@@H](C)CO)C(=O)CCCn2cc(nn2)CO[C@H]1CN(C)C(=O)Oc1ccc2ccccc2c1,/,.,/,.,/,.
